This test deals with human washed platelets, PMA-induced P-selectin, flow cytometry. In words: inhibitors of PMA-stimulated platelet P-selectin exposure, confirmation, selectivity assay, cell-based, fluorescence, flow cytometry, platelets (AID 2529). The note with it: at 30 µM, stronger effect = higher value. The method, boiled down:
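Test system: platelets. Doses: single compound dose of 30 µM. Times: compound pre-treatment 20 min, PMA stimulation 15 min, antibody labeling 20 min. Measured by: flow cytometry, PE anti-P-selectin.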
On the technique in general: In flow cytometry, cells or beads pass a laser one at a time.

This is an account of results in PubChem BioAssay AID2529 (Broad Institute, 2010).

Usually inhibition stands for the change of the read-out against control, counted positive when it falls.

SMILES strings stand for the structures. The source made the active and inactive calls.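 Rule for the calls: active = inhibition at 30 µM, averaged over replicates, above 50% in every run; inconclusive = inhibition above 50% in some runs but not others; inactive = inhibition at most 50% in every run.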

For `CCCC(=O)Nc1cccc(NC(=O)c2ccccc2Br)c1`, the inhibition was 13% (inactive).

For `O=C(Nc1cccc(NC(=O)c2ccccc2Cl)c1)c1ccco1`, the inhibition is 17% (inactive). For the same compound, the inhibition (measured here: second run average inhibition) stood at 8%.
